Experimental data published in publication PMC7433031 (European journal of medicinal chemistry, 2020).

How the values were obtained:
[1] = tested on: BCL-XL / BCL-2 ternary complexes with DT2216 and VHL; conditions: live cells, nanoBRET assay; cited from earlier work
MOLT-4 T-ALL cells = assay: MOLT-4 cell viability assay; assay type: cell-based, human
[2] = tested on: RS4;11 B-cell ALL cell line; assay: RS4; assay type: cell-based; conditions: Homo sapiens, RS4-11, 48 h, read-out: IC50 48 h treatment RS4;11
How it was run: (§1)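 NCI-H146 small-cell lung cancer and RS4;11 B-ALL cells maintained in RPMI 1640 plus 10% FBS and 1% penicillin-streptomycin. Cells seeded at 5×10⁴ to 1×10⁵ per well and treated with test compound for 48 h. Viability measured by tetrazolium-based MTS assay, with IC50 calculated from the viability data.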

[3] = tested on: H146 small cell lung cancer cell line; assay: H146 cell viability assay; assay type: cell-based; conditions: Homo sapiens, NCI-H146, 48 h, read-out: IC50 48 h treatment H146
How it was run: as §1

[4] = tested on: PARP and caspase-3 cleavage; assay: Western blot of cleaved-PARP and cleaved-caspase-3 in MOLT-4 cells; assay type: cell-based, human; conditions: MOLT-4, 16 h, indicated concentrations
How it was run: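 MOLT-4 cells were exposed to a range of test compound concentrations for 16 h. Cleaved PARP and cleaved caspase-3 were detected by immunoblot. Equal protein was run on 4–20% Tris-glycine gels and transferred to PVDF. Membranes were blocked in 5% milk/TBS-Tween, given primary antibody overnight at 4 °C, then HRP secondary and ECL. β-actin served as loading control.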

human platelets = assay: Human platelet viability assay; assay type: cell-based; conditions: Homo sapiens, Platelet, 48 h, read-out: IC50 48 h treatment Platelets
How it was run: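 Platelets were separated from purchased platelet-rich plasma in acid citrate buffer with 1 μM PGE1 and 0.2 units/mL apyrase (final). Cells were centrifuged and adjusted to 2 × 10⁸/mL in HEPES Tyrode's buffer with 10% FBS, 1 μM PGE1 and 0.2 units/mL apyrase. They were treated for 48 h, with or without a 10 μM pomalidomide block, and read by MTS. IC50 values were curve-fitted. The ratio divides platelet IC50 by 48 h MOLT-4 MTS IC50.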

BCL-XL = BCL-XL (Homo sapiens, UniProt Q07817); assay: Western blot of BCL-XL protein levels in MOLT-4 cells; assay type: cell-based
How it was run: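 MOLT-4 cells were treated for 16 h with test compound (100 nM for VHL-based, 50 nM for CRBN-based, or a concentration series for DC50). Other runs used 100 nM over a time course, or 16 h exposure followed by washout into drug-free medium. Some cells were pretreated 2 h with 10 μM pomalidomide or 1 μM MG-132. Immunoblot bands were normalized to β-actin and expressed as % remaining versus vehicle.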

Sequence of BCL-XL (Q07817 whole entry): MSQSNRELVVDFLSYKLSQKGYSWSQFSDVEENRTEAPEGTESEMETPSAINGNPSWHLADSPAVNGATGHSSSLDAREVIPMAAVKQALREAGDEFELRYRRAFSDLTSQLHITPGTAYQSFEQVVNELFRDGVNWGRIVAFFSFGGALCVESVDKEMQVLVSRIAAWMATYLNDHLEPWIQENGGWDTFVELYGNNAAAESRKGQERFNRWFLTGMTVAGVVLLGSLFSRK

Cc1ncsc1-c1ccc([C@H](C)NC(=O)[C@@H]2C[C@@H](O)CN2C(=O)[C@@H](NC(=O)CCCCCC(=O)N2CCN(CC[C@H](CSc3ccccc3)Nc3ccc(S(=O)(=O)NC(=O)c4ccc(N5CCN(CC6=C(c7ccc(Cl)cc7)CCC(C)(C)C6)CC5)cc4)cc3S(=O)(=O)C(F)(F)F)CC2)C(C)(C)C)cc1 [Compound 1e, (2S,4R)-1-((S)-2-(7-(4-((R)-3-((4-(N-(4-(4-((4’-Chloro-4,4-dimethyl-3,4,5,6-tetrahydro-[1,1’-biphenyl]-2-yl)methyl)piperazin-1-yl)benzoyl)sulfamoyl)-2-((trifluoromethyl)sulfonyl)phenyl)amino)-4-(phenylthio)butyl)piperazin-1-yl)-7-oxoheptanamido)-3,3-dimethylbutanoyl)-4-hydroxy-N-((S)-1-(4-(4-methylthiazol-5-yl)phenyl)ethyl)pyrrolidine-2-carboxamide]
formation of stable ternary complexes with VHL [1]: BCL-XL, but not BCL-2, can form stable ternary complexes
times more potent than ABT-263 in reducing MOLT-4 cell viability (MOLT-4 T-ALL cells; MOLT-4, versus ABT-263): 3 times

CN(CCOCCOCCOCCNc1cccc2c1C(=O)N(C1CCC(=O)NC1=O)C2=O)CC[C@H](CSc1ccccc1)Nc1ccc(S(=O)(=O)NC(=O)c2ccc(N3CCN(CC4=C(c5ccc(Cl)cc5)CCC(C)(C)C4)CC3)cc2)cc1S(=O)(=O)C(F)(F)F (stereo partly drawn) [Compound 17b, 4-(4-((4’-Chloro-4,4-dimethyl-3,4,5,6-tetrahydro-[1,1’-biphenyl]-2-yl)methyl)piperazin-1-yl)-N-((4-(((15R)-1-((2-(2,6-dioxopiperidin-3-yl)-1,3-dioxoisoindolin-4-yl)amino)-12-methyl-16-(phenylthio)-3,6,9-trioxa-12-azahexadecan-15-yl)amino)-3-((trifluoromethyl)sulfonyl)phenyl)sulfonyl)benzamide]
IC50 [2]: 41.8 nM
IC50 [3]: 25.3 nM
PARP and caspase-3 cleavage [4]: dose-dependently increased
IC50 (MOLT-4 T-ALL cells; Homo sapiens, MOLT-4, 48 h, read-out: IC50, reduction of MOLT-4 cell viability): 10.1 nM
IC50 (human platelets): 1220 nM
effects on BCL-XL protein levels after drug washout (BCL-XL; MOLT-4, 100 nM for 16 h then washout): long-lasting and also reversible
BCL-XL degradation after pretreatment with MG-132 or pomalidomide (BCL-XL; MOLT-4, 1 μM MG-132 or 10 μM pomalidomide pretreatment for 2 h): can be abrogated
BCL-XL degradation at indicated concentrations (BCL-XL; MOLT-4, 16 h, Western blot (Figure 5A, 5F)): dose-dependently induced BCL-XL degradation
